{"source": "ChEMBL document CHEMBL4334452", "about": "“Monosaccharide Analogues of Anticancer Peptide R-Lycosin-I: Role of Monosaccharide Conjugation in Complexation and the Potential of Lung Cancer Targeting and Therapy” (J Med Chem, 2019)", "key": {"HEK-293T [1]": {"test_system": "HEK-293T", "experiment": "Cytotoxicity against HEK293T cells at 12.5 uM measured after 2 hrs by LDH release assay", "assay_type": "cell-based", "settings": "human"}, "HEK-293T [2]": {"test_system": "HEK-293T", "experiment": "Cytotoxicity against HEK293T cells assessed as reduction in cell viability measured after 24 hrs by CCK8 assay", "assay_type": "cell-based, Homo sapiens", "settings": "for Activity: human, hek-293t", "procedure,_shortened": "(§1)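 Cells (A549, H460, H1437, PC-3, HGC-27, MDA-MB-231, HEK-293T, L-02) seeded at about 2×10^3/well and grown overnight. Treated 24 h with a peptide concentration series in serum-free medium. Viability by CCK-8; IC50 taken as 50% inhibition versus untreated cells. Average of three experiments, each in triplicate.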"}, "[3]": {"biological_target": "T1, Solute carrier family 2, facilitated glucose transporter member 1 (Homo sapiens) (UniProt P11166)", "T1 sequence (whole entry)": "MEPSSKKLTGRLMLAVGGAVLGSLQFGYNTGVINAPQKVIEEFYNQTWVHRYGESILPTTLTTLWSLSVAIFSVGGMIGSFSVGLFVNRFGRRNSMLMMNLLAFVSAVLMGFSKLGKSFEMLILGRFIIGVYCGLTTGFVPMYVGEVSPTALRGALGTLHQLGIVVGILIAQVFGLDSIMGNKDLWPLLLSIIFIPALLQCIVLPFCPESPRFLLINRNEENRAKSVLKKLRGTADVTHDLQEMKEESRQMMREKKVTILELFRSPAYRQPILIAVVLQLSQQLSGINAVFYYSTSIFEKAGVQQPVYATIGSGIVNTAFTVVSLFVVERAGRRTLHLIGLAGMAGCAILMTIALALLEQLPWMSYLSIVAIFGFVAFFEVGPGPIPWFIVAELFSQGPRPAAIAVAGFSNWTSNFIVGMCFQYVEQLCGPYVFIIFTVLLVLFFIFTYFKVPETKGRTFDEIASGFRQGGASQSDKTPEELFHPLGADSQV", "experiment": "Binding affinity to GLUT1 in human A549 cells assessed as cytotoxicity by measuring reduction in cell viability at 12.5 uM measured after 2 hrs in presence of GLUT1 inhibitor STF-31 by CCK8 assay", "assay_type": "cell-based", "procedure,_shortened": "(§2)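 A549 cells at 2×10^3/well, grown overnight, then preincubated 4 h in F12K/10% FBS with or without STF-31 (1 µM final). […] Incubated a further 2 h at 37 °C; viability by CCK-8.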"}, "[4]": {"biological_target": "T1, Solute carrier family 2, facilitated glucose transporter member 1 (Homo sapiens)", "experiment": "Binding affinity to GLUT1 in human A549 cells assessed as cytotoxicity by measuring reduction in cell viability at 15 uM by trypan blue staining-based assay", "procedure,_shortened": "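A549 cells stained with trypan blue after peptide treatment at 15 µM. Dead cells appear blue and live cells unstained; live cells were counted.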"}, "[5]": {"biological_target": "T1, Solute carrier family 2, facilitated glucose transporter member 1 (Homo sapiens)", "experiment": "Binding affinity to GLUT1 in human A549 cells assessed as cytotoxicity by measuring reduction in cell viability at 12.5 uM measured after 2 hrs in absence of GLUT1 inhibitor STF-31 by CCK8 assay", "assay_type": "cell-based", "procedure,_shortened": "as §2"}, "[6]": {"biological_target": "T1, Solute carrier family 2, facilitated glucose transporter member 1 (Homo sapiens)", "experiment": "Binding affinity to GLUT1 in human A549 cells assessed as cytotoxicity at 12.5 uM measured after 2 hrs by LDH release assay", "assay_type": "cell-based", "procedure,_shortened": "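A549 cells at 2×10^3/well, allowed to adhere overnight, then exposed to peptide over a concentration series for 2 h. LDH release measured with a kit, absorbance at 490 nm. 1% Triton X-100 taken as 100% release; n=3.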"}, "[7]": {"biological_target": "T1, Solute carrier family 2, facilitated glucose transporter member 1 (Homo sapiens)", "experiment": "Binding affinity to GLUT1 in human A549 cells assessed as cytotoxicity by measuring reduction in cell viability measured after 24 hrs by CCK8 assay", "assay_type": "cell-based", "procedure,_shortened": "as §1"}}, "note": "Active and inactive are the calls of the source. The rule behind the calls is not given here. *1 amine or outer side, *2 acyl side, *3 side chain or, on linkers, in order; H or OH if unused. Where a SMILES comes first, the peptide text is derived from it. The star is where a group is joined. X4 = CC(=O)N[C@H]1[C@H](OCCCN*)O[C@H](CO)[C@@H](O)[C@@H]1O; X3 = OC[C@H]1O[C@H](OCCCN*)[C@@H](O)[C@@H](O)[C@@H]1O; X1 = OC[C@H]1O[C@@H](OCCCN*)[C@H](O)[C@@H](O)[C@H]1O; X2 = O[C@@H]1[C@@H](O)[C@H](OCCCN*)OC[C@@H]1O; Glutaryl = O=C(CCCC(=O)[*:2])[*:1]", "data": [{"compound": "CC[C@H](C)[C@H](NC(=O)[C@H](Cc1ccccc1)NC(=O)[C@H](CCCNC(=N)N)NC(=O)[C@H](C)NC(=O)[C@@H](NC(=O)[C@H](CO)NC(=O)[C@H](CCCNC(=N)N)NC(=O)[C@H](CCSC)NC(=O)[C@H](C)NC(=O)[C@H](CCCNC(=N)N)NC(=O)[C@H](Cc1ccccc1)NC(=O)[C@H](Cc1c[nH]c2ccccc12)NC(=O)CNC(=O)[C@H](CCCNC(=N)N)NC(=O)CCCC(=O)NCCCO[C@@H]1O[C@H](CO)[C@H](O)[C@H](O)[C@H]1O)[C@@H](C)CC)C(=O)N[C@@H](C)C(=O)N[C@@H](CCCNC(=N)N)C(=O)N[C@@H](CCC(=O)O)C(=O)N[C@@H](CCCNC(=N)N)C(=O)N[C@@H](CC(C)C)C(=O)N[C@@H](CCCNC(=N)N)C(=O)N[C@@H](CCC(=O)O)C(=O)N[C@@H](Cc1cnc[nH]1)C(=O)N[C@@H](CC(C)C)C(=O)O", "note": "({X1-Glutaryl}-RGWFRAMRSIARFIARERLREHL-OH)", "values": [{"measurement": "Activity", "setting": "HEK-293T [1]", "result": "Toxic"}, {"measurement": "IC50", "setting": "HEK-293T [2]; Homo sapiens, HEK-293T", "result": 8.3, "unit": "µM"}, {"measurement": "Activity", "setting": "[3]", "result": "Active"}, {"measurement": "Activity", "setting": "[4]", "result": "Active"}, {"measurement": "Activity", "setting": "[5]", "result": "Active"}, {"measurement": "Activity", "setting": "[6]", "result": "Active"}]}, {"compound": "CC[C@H](C)[C@H](NC(=O)[C@H](Cc1ccccc1)NC(=O)[C@H](CCCNC(=N)N)NC(=O)[C@H](C)NC(=O)[C@@H](NC(=O)[C@H](CO)NC(=O)[C@H](CCCNC(=N)N)NC(=O)[C@H](CCSC)NC(=O)[C@H](C)NC(=O)[C@H](CCCNC(=N)N)NC(=O)[C@H](Cc1ccccc1)NC(=O)[C@H](Cc1c[nH]c2ccccc12)NC(=O)CNC(=O)[C@H](CCCNC(=N)N)NC(=O)CCCC(=O)NCCCO[C@H]1O[C@H](CO)[C@@H](O)[C@H](O)[C@@H]1O)[C@@H](C)CC)C(=O)N[C@@H](C)C(=O)N[C@@H](CCCNC(=N)N)C(=O)N[C@@H](CCC(=O)O)C(=O)N[C@@H](CCCNC(=N)N)C(=O)N[C@@H](CC(C)C)C(=O)N[C@@H](CCCNC(=N)N)C(=O)N[C@@H](CCC(=O)O)C(=O)N[C@@H](Cc1cnc[nH]1)C(=O)N[C@@H](CC(C)C)C(=O)O", "note": "({X3-Glutaryl}-RGWFRAMRSIARFIARERLREHL-OH)", "values": [{"measurement": "Activity", "setting": "HEK-293T [2]", "result": "Non-Toxic"}, {"measurement": "Activity", "setting": "[7]", "result": "inactive"}, {"measurement": "Activity", "setting": "[4]", "result": "inactive"}]}, {"compound": "CC[C@H](C)[C@H](NC(=O)[C@H](Cc1ccccc1)NC(=O)[C@H](CCCNC(=N)N)NC(=O)[C@H](C)NC(=O)[C@@H](NC(=O)[C@H](CO)NC(=O)[C@H](CCCNC(=N)N)NC(=O)[C@H](CCSC)NC(=O)[C@H](C)NC(=O)[C@H](CCCNC(=N)N)NC(=O)[C@H](Cc1ccccc1)NC(=O)[C@H](Cc1c[nH]c2ccccc12)NC(=O)CNC(=O)[C@H](CCCNC(=N)N)NC(=O)CCCC(=O)NCCCO[C@@H]1OC[C@H](O)[C@H](O)[C@H]1O)[C@@H](C)CC)C(=O)N[C@@H](C)C(=O)N[C@@H](CCCNC(=N)N)C(=O)N[C@@H](CCC(=O)O)C(=O)N[C@@H](CCCNC(=N)N)C(=O)N[C@@H](CC(C)C)C(=O)N[C@@H](CCCNC(=N)N)C(=O)N[C@@H](CCC(=O)O)C(=O)N[C@@H](Cc1cnc[nH]1)C(=O)N[C@@H](CC(C)C)C(=O)O", "note": "({X2-Glutaryl}-RGWFRAMRSIARFIARERLREHL-OH)", "values": [{"measurement": "Activity", "setting": "HEK-293T [1]", "result": "Toxic"}, {"measurement": "Activity", "setting": "[3]", "result": "Active"}, {"measurement": "Activity", "setting": "[4]", "result": "Active"}, {"measurement": "Activity", "setting": "[5]", "result": "Active"}, {"measurement": "Activity", "setting": "[6]", "result": "Active"}]}, {"compound": "CC[C@H](C)[C@H](NC(=O)[C@H](Cc1ccccc1)NC(=O)[C@H](CCCNC(=N)N)NC(=O)[C@H](C)NC(=O)[C@@H](NC(=O)[C@H](CO)NC(=O)[C@H](CCCNC(=N)N)NC(=O)[C@H](CCSC)NC(=O)[C@H](C)NC(=O)[C@H](CCCNC(=N)N)NC(=O)[C@H](Cc1ccccc1)NC(=O)[C@H](Cc1c[nH]c2ccccc12)NC(=O)CNC(=O)[C@H](CCCNC(=N)N)NC(=O)CCCC(=O)NCCCO[C@@H]1O[C@H](CO)[C@@H](O)[C@H](O)[C@H]1NC(C)=O)[C@@H](C)CC)C(=O)N[C@@H](C)C(=O)N[C@@H](CCCNC(=N)N)C(=O)N[C@@H](CCC(=O)O)C(=O)N[C@@H](CCCNC(=N)N)C(=O)N[C@@H](CC(C)C)C(=O)N[C@@H](CCCNC(=N)N)C(=O)N[C@@H](CCC(=O)O)C(=O)N[C@@H](Cc1cnc[nH]1)C(=O)N[C@@H](CC(C)C)C(=O)O", "note": "({X4-Glutaryl}-RGWFRAMRSIARFIARERLREHL-OH)", "values": [{"measurement": "Activity", "setting": "HEK-293T [2]", "result": "Non-Toxic"}, {"measurement": "Activity", "setting": "[7]", "result": "inactive"}, {"measurement": "Activity", "setting": "[4]", "result": "inactive"}]}]}
